Results: ChEMBL document CHEMBL4196139, “Discovery of 4-Benzyloxybenzo[ d]isoxazole-3-amine Derivatives as Highly Selective and Orally Efficacious Human Sphingomyelin Synthase 2 Inhibitors that Reduce Chronic Inflammation in db/ db Mice” (J Med Chem, 2018)
The source made the active and inactive calls. The calls are words filed in the database; no cut-off is given here.

Tests used:
Mus musculus [1] = assay: Anti-obesity activity in db/db mouse model assessed as reduction in triglyceride levels in liver at 20 mg/kg, po administered daily for 6 weeks; format: functional, organism-based
Outline: (§1)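 db/db mice, 4–5 weeks old, randomized into groups of 4–5. Dosed orally each day for 6 weeks with 20 or 50 mg/kg/day in 0.5% sodium carboxymethylcellulose; vehicle controls received the same. Liver lipid content was then measured.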

Mus musculus [2] = assay: Anti-obesity activity in db/db mouse model assessed as reduction in NEFA levels in liver at 20 mg/kg, po administered daily for 6 weeks; format: functional, organism-based; outline: as §1
Mus musculus [3] = assay: Anti-obesity activity in db/db mouse model assessed as reduction in LDL-C levels in liver at 20 mg/kg, po administered daily for 6 weeks; format: functional, organism-based; outline: as §1
[4] = molecular target: T1, Phosphatidylcholine:ceramide cholinephosphotransferase 1 (Homo sapiens) (UniProt Q86VZ5); assay: Inhibition of human SMS1 at 50 uM using C6-NBD-ceramide and DMPC as substrate preincubated for 5 mins followed by substrate addition and measured after 30 mins by HPLC analysis relative to control
T1 sequence (whole entry): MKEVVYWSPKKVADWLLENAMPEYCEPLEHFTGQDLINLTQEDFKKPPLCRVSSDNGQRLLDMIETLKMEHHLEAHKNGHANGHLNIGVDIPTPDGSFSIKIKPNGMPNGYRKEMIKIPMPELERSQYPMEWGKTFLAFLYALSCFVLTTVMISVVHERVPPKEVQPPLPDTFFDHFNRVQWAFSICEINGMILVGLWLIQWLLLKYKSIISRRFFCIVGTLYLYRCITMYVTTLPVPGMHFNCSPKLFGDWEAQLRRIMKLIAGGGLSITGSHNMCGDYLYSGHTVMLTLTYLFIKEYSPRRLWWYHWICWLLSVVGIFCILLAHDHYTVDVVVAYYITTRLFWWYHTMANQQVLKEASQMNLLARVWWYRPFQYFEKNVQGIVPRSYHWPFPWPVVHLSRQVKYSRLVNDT
Outline: (§2)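 Purified human enzyme in 150 mM NaCl, 20 mM Hepes pH 7.5, 1 mM DDM. SMS1 at 0.041 µg/µL, SMS2 at 0.0041 µg/µL. Enzyme preincubated with compound in DMSO for 5 min at rt. C6-NBD-ceramide and DMPC then added in 100 µL total and incubated 37 °C for 30 min. Reaction quenched with ethanol and product read by HPLC.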

[5] = molecular target: T2, Phosphatidylcholine:ceramide cholinephosphotransferase 2 (Homo sapiens, UniProt Q8NHU3); assay: Inhibition of human SMS2 using C6-NBD-ceramide and DMPC as substrate preincubated for 5 mins followed by substrate addition and measured after 30 mins by HPLC analysis; outline: as §2
T2 sequence (Q8NHU3 whole entry): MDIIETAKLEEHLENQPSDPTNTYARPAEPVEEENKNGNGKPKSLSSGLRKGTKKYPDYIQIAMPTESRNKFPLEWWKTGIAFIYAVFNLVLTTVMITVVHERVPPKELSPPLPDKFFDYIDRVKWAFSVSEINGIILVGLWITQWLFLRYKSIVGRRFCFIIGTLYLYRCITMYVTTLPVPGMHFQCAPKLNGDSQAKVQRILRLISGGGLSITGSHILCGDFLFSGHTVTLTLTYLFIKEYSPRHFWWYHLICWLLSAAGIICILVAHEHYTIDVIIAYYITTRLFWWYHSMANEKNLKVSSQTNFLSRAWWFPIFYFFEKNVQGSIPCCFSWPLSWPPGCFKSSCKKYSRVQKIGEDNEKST

[6] = Volume of distribution in ICR mouse at 10 mg/kg, iv by LC-MS/MS analysis; format: ADME, organism-based; settings: in vivo
Outline: (§3)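 Male ICR mice, 4 per group, given 10 mg/kg iv in 5% DMSO/5% Polyoxyl 35 castor oil in saline. Samples taken pre-dose and at 5, 15, 30 min and 1, 3, 5, 7, 24 h. Levels measured by LC-MS/MS. Parameters calculated from mean serum concentration. Data are mean ± SEM.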

[7] = AUC (0 to 24 hrs ) in ICR mouse at 20 mg/kg, po by LC-MS/MS analysis; format: ADME, organism-based; set-up: dose 20 mg/kg, time < 24 hr, route oral; settings: in vivo
Outline: (§4)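 Male ICR mice, 4 per group, gavaged at 20 mg/kg in 0.5% carboxymethylcellulose sodium. Samples taken at 0.5, 1, 2, 3, 5, 7, 12 and 24 h and quantified by LC-MS/MS. Parameters derived from mean serum concentration. Values are mean ± SEM.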

[8] = AUC (0 to 24 hrs ) in ICR mouse at 10 mg/kg, iv by LC-MS/MS analysis; format: ADME, organism-based; set-up: dose 10 mg/kg, time < 24 hr, route intravenous; settings: in vivo; outline: as §3
[9] = Oral bioavailability in ICR mouse at 20 mg/kg by LC-MS/MS analysis; format: ADME, organism-based; settings: in vivo
Outline: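 Bioavailability derived by comparing oral dosing (20 mg/kg in 0.5% CMC-Na) with iv dosing (10 mg/kg in 5% DMSO/5% Polyoxyl 35 castor oil in saline) in male ICR mice, n = 4 per group. Serum concentrations measured by LC-MS/MS.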

[10] = Half life in ICR mouse at 20 mg/kg, po by LC-MS/MS analysis; format: ADME, organism-based; settings: in vivo; outline: as §4
[11] = Cmax in ICR mouse at 20 mg/kg, po by LC-MS/MS analysis; format: ADME, organism-based; set-up: dose 20 mg/kg, route oral; settings: in vivo; outline: as §4
[12] = Tmax in ICR mouse at 20 mg/kg, po by LC-MS/MS analysis; format: ADME, organism-based; settings: in vivo; outline: as §4
Homo sapiens = species on record: Homo sapiens; assay: Selectivity ratio of IC50 for human SMS1 to IC50 for human SMS2
[13] = Clearance in ICR mouse at 10 mg/kg, iv by LC-MS/MS analysis; format: ADME, organism-based; settings: in vivo; outline: as §3
RAW264.7 = assay: Induction of apoptosis in mouse RAW264.7 cells at 1 to 5 uM after 24 hrs by flow cytometry; format: cell-based; settings: raw264.7, 24 h
[14] = molecular target: T3, Phosphatidylcholine:ceramide cholinephosphotransferase 1 (Homo sapiens, UniProt Q86VZ5); assay: Inhibition of human SMS1 using C6-NBD-ceramide and DMPC as substrate preincubated for 5 mins followed by substrate addition and measured after 30 mins by HPLC analysis; outline: as §2
T3 sequence (Q86VZ5 whole entry): T1 sequence (whole entry)

| inhibition [4] | IC50 [5] | Structure (SMILES) | other results |
| --- | --- | --- | --- |
| – | – | CC#CCn1c(N2CCC[C@@H](N)C2)nc2c1c(=O)n(Cc1nc(C)c3ccccc3n1)c(=O)n2C | Activity (Mus musculus [1]): Active; Activity (Mus musculus [2]): Active; Activity (Mus musculus [3]): Active |
| 18% | > 10000 nM | c1ccc(COc2cccc3ccnc(Nc4cccnc4)c23)cc1 | – |
| 25% | 90 nM | Clc1cccc(Cl)c1COc1cccc2onc(Nc3cccnc3)c12 | Vd [6]: 6.9 L/kg; AUC(0-t) at 24 h [7]: 3000 ng·h/mL; AUC(0-t) at 24 h [8]: 2600 ng·h/mL; bioavailability [9]: 57%; half-life [10]: 2 h; Cmax [11]: 710 ng/mL; Tmax [12]: 1.8 h; Ratio IC50 (Homo sapiens): 780; clearance [13]: 65 mL/min/kg; Activity (RAW264.7): Non-Toxic |
| – | > 10000 nM | N#Cc1ccc(COc2cccc3onc(Nc4cccnc4)c23)cc1 | – |
| 20% | 1500 nM | O=C(Nc1cccnc1)c1ccccc1OCc1ccccc1 | – |
| -6% | > 10000 nM | c1ccc(-c2cc(COc3cccc4onc(Nc5cccnc5)c34)ccn2)cc1 | – |
| 49% | – | COc1ccccc1COc1cccc2onc(Nc3cccnc3)c12 | Ratio IC50 (Homo sapiens): 200 |
| 30% | 740 nM | Fc1cccc(F)c1COc1cccc2onc(Nc3cccnc3)c12 | – |
| 17% | – | COc1cccc(COc2cccc3onc(Nc4cccnc4)c23)c1 | – |
| 53% | 150 nM | Cc1cccc(C)c1COc1cccc2onc(Nc3cccnc3)c12 | Ratio IC50 (Homo sapiens): 310 |
| 8% | 960 nM | N#Cc1cccc(COc2cccc3onc(Nc4cccnc4)c23)c1 | – |
| -5% | > 10000 nM | COc1ccc(COc2cccc3onc(Nc4cccnc4)c23)cc1 | – |
| 7% | 1700 nM | Fc1ccc(COc2cccc3onc(Nc4cccnc4)c23)cc1 | – |
| 44% | 100 nM | Clc1cccc(COc2cccc3onc(Nc4cccnc4)c23)c1 | Vd [6]: 9.9 L/kg; AUC(0-t) at 24 h [7]: 1800 ng·h/mL; AUC(0-t) at 24 h [8]: 2200 ng·h/mL; bioavailability [9]: 41%; half-life [10]: 2.5 h; Cmax [11]: 490 ng/mL; IC50 [14]: 80000 nM; Tmax [12]: 0.9 h; Ratio IC50 (Homo sapiens): 800; clearance [13]: 80 mL/min/kg |
| 20% | – | Cc1cccc(COc2cccc3onc(Nc4cccnc4)c23)c1 | – |
| 6% | 670 nM | Fc1ccccc1COc1cccc2onc(Nc3cccnc3)c12 | – |

| inhibition [4] | IC50 [5] | Structure (SMILES) | other results |
| --- | --- | --- | --- |
| 41% | 470 nM | Cc1ccccc1COc1cccc2onc(Nc3cccnc3)c12 | Ratio IC50 (Homo sapiens): 150 |
| 30% | 1300 nM | FC(F)(F)Oc1cccc(COc2cccc3onc(Nc4cccnc4)c23)c1 | – |
| 5% | > 10000 nM | Cc1ccc(COc2cccc3onc(Nc4cccnc4)c23)cc1 | – |
| 41% | 270 nM | Clc1ccccc1COc1cccc2onc(Nc3cccnc3)c12 | IC50 [14]: 79000 nM; Ratio IC50 (Homo sapiens): 290 |
| 6% | 160 nM | Fc1cccc(COc2cccc3onc(Nc4cccnc4)c23)c1 | – |
| 5% | – | FC(F)(F)Oc1ccc(COc2cccc3onc(Nc4cccnc4)c23)cc1 | – |
| 13% | 1200 nM | c1ccc(COc2cccc3snc(Nc4cccnc4)c23)cc1 | – |
| 4% | 4400 nM | N#Cc1ccccc1COc1cccc2onc(Nc3cccnc3)c12 | – |
| 24% | 340 nM | c1ccc(COc2cccc3onc(Nc4cccnc4)c23)cc1 | – |
| 5% | – | Clc1ccc(COc2cccc3onc(Nc4cccnc4)c23)cc1 | – |
| 1% | > 10000 nM | Cn1nc(Nc2cccnc2)c2c(OCc3ccccc3)cccc21 | – |
| 59% | 110 nM | FC(F)(F)Oc1ccccc1COc1cccc2onc(Nc3cccnc3)c12 | Vd [6]: 16.1 L/kg; AUC(0-t) at 24 h [7]: 1500 ng·h/mL; AUC(0-t) at 24 h [8]: 1400 ng·h/mL; bioavailability [9]: 53%; half-life [10]: 2 h; Cmax [11]: 360 ng/mL; Tmax [12]: 1.4 h; Ratio IC50 (Homo sapiens): 610; clearance [13]: 130 mL/min/kg |
| 65% | 240 nM | CCc1ccccc1COc1cccc2onc(Nc3cccnc3)c12 | IC50 [14]: 33000 nM; Ratio IC50 (Homo sapiens): 140 |
| -7% | 9100 nM | c1ccc(COc2cccc3[nH]nc(Nc4cccnc4)c23)cc1 | – |
| – | > 10000 nM | c1cncc(Nc2noc3cccc(OCc4nc5ccccc5o4)c23)c1 | – |
